According to article PMC3326416 (Journal of the American Chemical Society, 2012):
“And” between values parts separate entries of the source, which are not always exact repeats. Identical values can stand only once. “Also recorded” adds a separate entry of the source.

Assays:
PME-1 [1] = target: T1, PME-1 (Mus musculus, UniProt Q8BVQ5); experiment: ABPP-SILAC in Neuro-2A cells, PME-1; assay type: cell-based; settings: 100 nM, 2 h
T1 sequence (Q8BVQ5 1-386): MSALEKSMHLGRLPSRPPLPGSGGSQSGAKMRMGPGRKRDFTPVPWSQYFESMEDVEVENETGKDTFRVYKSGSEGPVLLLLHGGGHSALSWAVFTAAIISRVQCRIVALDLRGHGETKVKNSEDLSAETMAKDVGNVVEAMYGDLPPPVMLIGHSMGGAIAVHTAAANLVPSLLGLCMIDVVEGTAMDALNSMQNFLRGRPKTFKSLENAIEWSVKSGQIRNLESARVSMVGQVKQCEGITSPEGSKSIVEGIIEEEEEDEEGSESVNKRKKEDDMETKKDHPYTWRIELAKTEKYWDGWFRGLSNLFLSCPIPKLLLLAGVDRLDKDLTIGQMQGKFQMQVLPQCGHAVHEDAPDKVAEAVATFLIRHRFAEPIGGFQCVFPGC
Outline: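 Neuro-2A cells were grown in isotopically light or heavy amino acids: light cells got DMSO, heavy cells got test compound at 100 nM for 2 h. Proteomes were labelled with FP-biotin, mixed 1:1, avidin-enriched and analysed by LC/LC-MS/MS on an LTQ-Velos Orbitrap. Activity is the heavy:light MS1 ion ratio of tryptic peptides, reported as mean ± SEM over all peptides quantified per hydrolase.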

PME-1 [2] = settings: acylation of active-site serine nucleophile; cited from earlier work
serine hydrolases = experiment: Gel-based ABPP in situ in Neuro2A cells, off-target serine hydrolases; assay type: cell-based, mouse
Outline: (§1)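 Intact Neuro-2A cells were treated with test compound at 10–0.001 µM for 2 h. Membrane and soluble proteomes were then analysed by gel-based competitive ABPP, and IC50 was derived from the gel signal. Data are mean ± SEM, n = 3/group.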

ABHD10 [3] = target: T2, ABHD10 (Mus musculus, UniProt Q6PE15); experiment: ABPP-SILAC in Neuro-2A cells, ABHD10; assay type: cell-based
T2 sequence (Q6PE15 44-297): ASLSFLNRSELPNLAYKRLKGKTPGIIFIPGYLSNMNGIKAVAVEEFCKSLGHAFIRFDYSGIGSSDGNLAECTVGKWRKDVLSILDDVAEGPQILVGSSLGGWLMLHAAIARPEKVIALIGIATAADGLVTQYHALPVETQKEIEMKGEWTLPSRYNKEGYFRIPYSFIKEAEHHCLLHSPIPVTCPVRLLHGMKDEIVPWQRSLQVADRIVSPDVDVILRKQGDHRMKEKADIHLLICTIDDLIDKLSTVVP

ABHD10 [4] = target: T2, ABHD10; experiment: Gel-based ABPP in situ in Neuro2A cells, ABHD10; assay type: cell-based; settings: single treatment, 250 nM
Outline: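 Neuro-2A cells received a single in situ treatment with test compound at 250 nM. ABHD10 activity was then followed by gel-based ABPP of cell proteomes over a period of up to 6 h after treatment.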

PME-1 [5] = target: T1, PME-1; experiment: Gel-based ABPP in situ in Neuro2A cells, PME-1; assay type: cell-based; settings: up to 10 µM, 2 h
Outline: as §1

ABHD10 [6] = target: T2, ABHD10; experiment: Competitive ABPP of Neuro2A proteomes; assay type: biochemical
ABHD10 [7] = target: T2, ABHD10; experiment: ABPP-SILAC in BW5147-derived mouse T-cell hybridoma cells, ABHD10; assay type: cell-based
Outline: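 ABPP-SILAC in a second line, BW5147-derived mouse T-cell hybridoma cells. Cells were cultured in light or heavy amino acids and treated with DMSO or test compound. Proteomes were FP-biotin-labelled, combined 1:1, avidin-enriched and analysed by LC/LC-MS/MS. Serine hydrolase activity was quantified from heavy:light MS1 ratios of tryptic peptides.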

SMILES	disruption of PME-1 activity (ABPP-SILAC) (PME-1 [1])	inhibition of PME-1 in cells and mice (PME-1 [2])	concentration at which off-targets are detected (serine hydrolases) [µM]	inhibition of ABHD10 (ABPP-SILAC), in words (ABHD10 [3]; 100 nM, 2 h)	loss in ABHD10 activity (ABHD10 [3]; 100 nM, 2 h, ABPP-SILAC, ~40 serine hydrolase activities detected) [%]	inhibition of ABHD10 at higher concentration (ABHD10 [3]; 250 nM)	time complete inhibition of ABHD10 was maintained (ABHD10 [4])	inhibition of PME-1 in situ (PME-1 [5])	selectivity for ABHD10 over ABHD6, PREP, PME-1, and other serine hydrolases (ABHD10 [6])	IC50 (ABHD10 [6]; read-out: IC50 ABHD10, in vitro)	inhibition of ABHD10 in second cell line (ABHD10 [7])
COC(=O)N1C(=O)[C@](c2ccccc2)(C2CCCC2)N1C(=O)OC [ABL127]	complete and selective disruption; also recorded: selective inhibition	irreversibly inhibit	–	–	–	–	–	–	–	–	–
CCC1(c2ccc(C)cc2)C(=O)N(C(=O)OC(C)C)N1C(=O)OC(C)C (centres unmarked) [ABL303]	–	–	≥ 1	selective inhibition	> 95	complete and selective inhibition	at least 6 h	no significant inhibition	at least 40 fold	~30 nM and 30 nM	complete and selective inhibition
